Experimental data: ChEMBL document CHEMBL1125653, “Synthesis and pharmacological evaluation of a major metabolite of ameltolide, a potent anticonvulsant” (1991)

Experiments:
Format in all cases: functional
Mus musculus [1] = assay: Time to peak anticonvulsant effect was measured after oral dosing in mice.
Procedure, shortened: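 Time to peak anticonvulsant effect in MES-tested male CF-1 mice after oral dosing (5% acacia/water suspension, 0.01 mL/g, 1.5 h fasted). Used to set the test time for the oral ED50 determinations.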

Mus musculus [2] = assay: Anticonvulsant effect by maximal electroshock assay in mice after intravenous administration.
Procedure, shortened: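 Male CF-1 mice, 18–26 g. Compounds dissolved in 2.5% ethanol–2.5% emulphor/water and injected into the tail vein 5 min before MES: 50 mA ac, 0.1 s, corneal electrodes. Absence of tonic hindlimb extension scored as protection. Groups of 12 mice per dose; ED50 with 95% confidence limits calculated from dose–effect data.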

Mus musculus [3] = assay: Anticonvulsant effect by maximal electroshock assay in mice after peroral administration.; settings: po
Procedure, shortened: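 Male CF-1 mice, 18–26 g, fasted from food and water 1.5 h; compounds suspended in 5% acacia/water, given orally at 0.01 mL/g. Tested at each compound's time of peak effect. MES: 50 mA ac for 0.1 s via corneal electrodes; protection = no hindlimb tonic extension. Groups of 12 mice at several doses; ED50 and 95% confidence limits computed from dose–effect data.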

[4] = Protective index measured as the ratio of HS ED50/MES ED50 values.
Procedure, shortened: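 Ratio of oral horizontal-screen ED50 to oral MES ED50 in male CF-1 mice. Both ED50s were derived from groups of 12 mice given compound suspended in 5% acacia/water.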

Mus musculus [5] = assay: Anticonvulsant effect by horizontal screen assay in mice after peroral administration.; settings: po, in the assay text read “Neurological impairment” for “Anticonvulsant effect”
Procedure, shortened: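 Neurological impairment in previously trained male CF-1 mice (18–26 g) after oral dosing in 5% acacia/water (0.01 mL/g; 1.5 h food and water deprivation). Each mouse placed on a 13 × 13 cm no. 4 mesh wire screen, which was rotated 180°. Scored on whether it climbed back to the top within 1 min. Groups of 12 per dose; ED50 with 95% confidence limits.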

SMILES: CC(=O)Nc1ccc(C(=O)Nc2c(C)cccc2CO)cc1
- TPE (Mus musculus [1]): 1 h
- ED50 (Mus musculus [2]): > 80 mg/kg
- ED50 (Mus musculus [3]): > 100 mg/kg

SMILES: Cc1cccc(CO)c1NC(=O)c1ccc(N)cc1
- Protective index [4]: 6
- TPE (Mus musculus [1]): 1 h
- ED50 (Mus musculus [2]): 3.9 mg/kg
- ED50 (Mus musculus [5]): 66 mg/kg
- ED50 (Mus musculus [3]): 10.9 mg/kg

SMILES: Cc1cccc(C)c1NC(=O)c1ccc(N)cc1 [AMELTOLIDE]
- Protective index [4]: 13
- TPE (Mus musculus [1]): 0.5 h
- ED50 (Mus musculus [2]): 19.9 mg/kg
- ED50 (Mus musculus [5]): 23 mg/kg
- ED50 (Mus musculus [3]): 1.4 mg/kg

SMILES: CC(=O)Nc1ccc(C(=O)Nc2c(C)cccc2C)cc1
- Protective index [4]: 21
- TPE (Mus musculus [1]): 2 h
- ED50 (Mus musculus [2]): 19.9 mg/kg
- ED50 (Mus musculus [5]): 96.4 mg/kg
- ED50 (Mus musculus [3]): 4.7 mg/kg

SMILES: O=C1NC(=O)C(c2ccccc2)(c2ccccc2)N1 [PHENYTOIN]
- TPE (Mus musculus [1]): 2 h
- ED50 (Mus musculus [5]): 83.7 mg/kg
- ED50 (Mus musculus [3]): 8.1 mg/kg
